Screens from PubChem.
Vif inh = HIV Vif inhibition | HEK293T cells, Vif self-association by quenched fluorescence, imaging, 24 h | inhibition, % at 7.49 µM | 0.35% of 340,000 active; in the data active means inhibition above about 50%, passing the limit was not always enough
SR-BI uptake up = enhances SR-BI lipid uptake from DiI-HDL. 0.096% of 320,000 active. activation, % at 12.5 µM. CHO ldlA[mSR-BI] cells, DiI-HDL uptake fluorescence, 3 h; 100 = double the neutral-control signal;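 active means mean replicate activation of at least 60% and every replicate at or above 60%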;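 further: 0% = median plate neutral-control signal and 100% = twice that signal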
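system = CHO ldlA[mSR-BI] cells, LDL receptor-null, SR-BI overexpressing | medium = Ham's F12 with 0.5% BSA, HEPES 25 mM, pH 7.4 | probe or stimulus = DiI-HDL 10 µg/mL | compound dosing = single-point compound dose | incubation = compound exposure 3 h, 37 °C | technique = DiI fluorescence, bottom read | read-out = cell-associated DiI fluorescence as measure of HDL uptake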
SMARCA2 act = activators of SMARCA2 function | MG213 cells, MMTV-luciferase reporter, dexamethasone, overnight | activation, % at 9.1 µM | 1% of 370,000 active; in the data active means activation above about 7.8%;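 further: 0% = vehicle wells and 100% = reference activator wells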
TAG inh = triacylglycerol accumulation inhibition. AID 651582. inhibition, % at 12.5 µM. H9c2 cells, Nile Red lipid (TAG) fluorescence; cells loaded with 200 µM oleic acid. 0.66% of 230,000 active;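 active means pattern-corrected inhibition of lipid staining of at least 50% with the nuclear-stain viability signal not falling by more than 50%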;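 further: 0% = DMSO wells and 100% = triacsin C control wells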
SR-BI DiI inh = inhibitors of mouse SR-BI mediated HDL lipid uptake | inhibition, % at 12.5 µM | Q61009 | AID 488896 | 0.96% of 320,000 active | ldlA[mSR-BI] CHO cells, DiI-HDL uptake fluorescence, 3 h;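 active means mean replicate inhibition of at least 70% and a set share of replicates each scoring 70 or more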;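 further: 0% = median of neutral control wells and 100% = median of positive control wells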
Target sequence (Q61009 whole entry, looked up): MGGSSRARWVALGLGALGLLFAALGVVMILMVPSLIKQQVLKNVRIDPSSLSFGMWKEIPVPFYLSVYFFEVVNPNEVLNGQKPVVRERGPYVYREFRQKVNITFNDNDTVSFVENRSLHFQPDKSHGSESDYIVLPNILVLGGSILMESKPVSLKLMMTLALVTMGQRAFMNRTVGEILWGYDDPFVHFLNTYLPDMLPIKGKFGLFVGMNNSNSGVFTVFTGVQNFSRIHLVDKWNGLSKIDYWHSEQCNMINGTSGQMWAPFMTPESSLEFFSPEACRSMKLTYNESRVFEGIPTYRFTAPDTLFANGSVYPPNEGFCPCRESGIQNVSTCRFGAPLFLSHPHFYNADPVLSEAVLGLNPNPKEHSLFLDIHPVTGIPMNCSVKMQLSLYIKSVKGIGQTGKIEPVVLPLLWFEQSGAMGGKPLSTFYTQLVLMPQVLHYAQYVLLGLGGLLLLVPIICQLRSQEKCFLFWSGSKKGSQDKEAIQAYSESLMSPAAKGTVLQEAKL
An asterisk follows results filed as active; ? = inconclusive; · = no result shown; ! = a repeat was not active. A selection: hits, their analogues and other compounds. The true share with any hit is near 2.5%.

SMILES | Vif inh | SR-BI uptake up | SMARCA2 act | TAG inh | SR-BI DiI inh
O=C(CCl)Nc1cccc(S(=O)(=O)NC2=NCCCCC2)c1 | 1 | 11 | 2 | 57* | -11
CCOC(=O)c1ccc(NC(=O)c2ccc(C)c(S(=O)(=O)N3CCOCC3)c2)cc1 | -4 | -87 | -3 | -6 | 87*
CCOc1ccc(-n2cnc3sc(C)c(C)c3c2=O)cc1 | -5 | -71 | -2 | · | 71*
COc1cc(C(=O)Nc2ccc3c(c2)ncn3C)cc(OC)c1OC | 76* | -53 | -1 | · | 53
CCOc1cc(C)ccc1OCc1nnc(SCC(=O)c2cccc([N+](=O)[O-])c2)n1CC | -2 | -88 | 0 | · | 88*
Cc1ccc(C(=O)N2CCC[C@@H]2C(=O)N2CCC[C@H]2C(=O)NCc2ccccc2)cc1C | · | · | -1 | · | ·
CCCCOC(=O)C(C#N)c1nc2ccccc2nc1N1CCOCC1 (stereo unspecified) | 4 | -11 | 1 | 11 | 11
O=C(CNS(=O)(=O)c1ccccc1)N1CCN(c2ccccn2)CC1 | · | · | 4 | · | ·
CC(C)(C)N(Cc1ccccc1)C(=O)COC(=O)c1ccc([N+](=O)[O-])o1 | · | -36 | -2 | 6 | 36
Nc1[nH]c(C(=O)c2ccccc2)c(-c2ccc(Cl)cc2)c1C(=O)c1c[nH]c2ccc(F)cc12 | · | · | 3 | · | ·
COc1ccc(COCC(O)CN2CCN(S(=O)(=O)c3c(F)cccc3F)CC2)cc1OC (stereo unspecified) | 0 | -15 | 2 | 0 | 15
Cc1ccc(CN2CC(N3CCN(CCO)CC3)CS2(=O)=O)cc1 (stereo unspecified) | · | · | -4 | · | ·
NC(=S)n1[nH]c(-c2ccc([N+](=O)[O-])cc2)c(N=Nc2cccc([N+](=O)[O-])c2)c1=O | -29 | -87 | 2 | 5 | 87*
CC(C)(C)NC(=O)CC1C[C@H](C(=O)N2CCOCC2)[C@@]2(C)c3[nH]c4ccccc4c3CCN2C1=O (stereo partly specified) | · | -77 | -3 | 16 | 77*
O=C(Nc1ccc(F)cc1)Nc1ccc2c(c1)CCC2 | · | -14 | 3 | -4 | 14
Cc1nnc2ccc(-c3cccc(NS(=O)(=O)c4ccccc4[N+](=O)[O-])c3)nn12 | ? | -45 | 6 | 19 | 45
Cc1ccc(C(=O)Nc2ccc(Nc3ccccc3)cc2)cc1C | 2 | -99 | 5 | 13 | 99*
Cc1nc2scc(-c3ccccc3)c2c(=O)n1N=C1C=CC(=O)C=C1 | · | · | -4 | · | ·
Cc1cc(C(=O)N/N=C\c2ccc(COc3ccc([N+](=O)[O-])cc3)o2)ccc1[N+](=O)[O-] | 29 | -76 | -1 | -43 | 76*
Cc1cccc2nc(CSc3nnnn3-c3ccccc3)cn12 | 2 | 10 | -1 | 14 | -10
COc1cc(-c2cnc3c(NC=O)cc(-c4ccccc4Cl)cn23)cc(OC)c1OC | 58* | · | 4 | 43 | ·
COc1cccc(C(=O)Nc2ccccc2C(=O)N2CCCC2)c1 | 5 | 2 | -1 | -9 | -2
CC(=O)Nc1ccc(Sc2ccc([N+](=O)[O-])o2)cc1 | 116* | 9 | -11 | 63* | -9
COc1ccc(NC(=O)C(=O)N/N=C/c2cc(C)n(-c3cccc(Cl)c3Cl)c2C)c(OC)c1 | -10 | -72 | 2 | · | 72*
Nc1[nH]c(C(=O)c2ccccc2)c(-c2cccnc2)c1C(=O)c1ccccc1 | · | · | -3 | · | ·
SMILES | Vif inh | SR-BI uptake up | SMARCA2 act | TAG inh | SR-BI DiI inh
CCSc1ccc([C@@H]2[C@@H]3C(=O)N(C)C(=O)[C@@H]3[C@]3(C(=O)OC)CCCCN23)cc1OC | -2 | 67* | -1 | -11 | -67
C=CCN1[C@H](C#N)[C@@H](c2ccc(Br)cc2)[C@H]1CO | · | · | 4 | · | ·
CCOc1ccc(S(=O)(=O)Nc2cccc(C(=O)N(C)CC(=O)Nc3ccc(OC)cc3)c2)cc1 | 72* | -4 | -2 | -5 | 4
O=C(O)c1ccc(N/N=C/c2ccc(-c3cc(Cl)ccc3Cl)o2)cc1 | -4 | 42 | 0 | 19 | -42
COc1ccc(CC(=O)NNS(=O)(=O)c2ccc([N+](=O)[O-])cc2)cc1OC | 5 | 61* | -1 | · | -61
CCN(C(=O)COC(=O)c1ccc(Sc2ncn[nH]2)c([N+](=O)[O-])c1)c1ccccc1 | · | · | 1 | · | ·
O=C(Nc1ccc(N2CCOCC2)cc1)c1cc2c(s1)CCCCC2 | 0 | -88 | 1 | 37 | 88*
COc1ccc(C2CC(=O)C(c3cccc(F)c3)=CN2Cc2ccccc2)cc1 (stereo unspecified) | · | · | 0 | · | ·
CCS(=O)(=O)N(C)C[C@@H]1OCc2ccccc2-c2c(n(C)c3ccccc23)C(=O)N([C@H](C)CO)C[C@@H]1C | · | · | -4 | · | ·
CNS(=O)(=O)c1cc(C(=O)OCC(=O)NC2CCCc3ccccc32)ccc1Cl (stereo unspecified) | -2 | -8 | -2 | · | 8
Cc1cc(NC(=O)CSc2nc3ccccc3c(=O)n2-c2ccccc2)no1 | 55* | -3 | -2 | -6 | 3
CCOC(=O)c1sc2nc(C3CC3)cc(-c3ccc(OC)cc3)c2c1N | 6 | 0 | 1 | 18 | 0
CCn1ccnc1CN(C)C(=O)C1CCC(=O)N(CCc2cccc(F)c2)C1 (stereo unspecified) | 13 | 13 | -2 | -11 | -13
COc1ccc(NCC(=O)Nc2ccc(C#N)cc2)cc1Cl | -2 | -95 | -2 | · | 95*
O=C(N[C@@H](Cc1cccnc1)C(=O)N1CCC[C@H]1C(=O)NC1CCCC1)C1CCCC1 | · | · | -2 | · | ·
CCN=c1scc(C)n1/N=C/c1cc(Br)c(O)c(OC)c1 | 4 | -72 | -5 | 1 | 72*
C=CCOc1c(Br)cc(/C=N/NC(=O)Cc2ccc(C(F)(F)F)cc2[N+](=O)[O-])cc1OC | -18 | -75 | -1 | · | 75*
COc1ccc(N=c2oc3cc(O)ccc3cc2C(=O)Nc2ccccn2)cc1OC | -17 | -71 | 8 | 22 | 71*
CCOC(=O)c1oc2ccccc2c1NC(=O)c1cccc(OC)c1OC | -5 | -77 | -2 | · | 77*
CCOC(=O)CCCNC(=O)OC1CCC12CCC(c1ccccc1)CC2 (stereo unspecified) | · | · | 0 | · | ·
COCc1c(C(=O)NCCOc2ccc(Cl)cc2)oc2ccccc12 | -5 | 3 | -2 | 2 | -3
O=C(N/N=C/c1ccc(Cl)cc1Cl)c1cccc(N2CCCC2=O)c1 | 6 | -85 | 1 | · | 85*
Cc1ccc(/C(N)=N/OC(=O)c2ccco2)cc1 | -2 | -3 | 6 | 3 | 3
CCOc1ccc(C(=O)Nc2cccc(-c3cc4ccccc4oc3=O)c2)cc1[N+](=O)[O-] | -24 | -80 | -2 | 45 | 80*
CCCc1c(C(=O)N/N=C/c2ccc(OCc3ccccc3)c(OC)c2)nnn1-c1nonc1N | 1 | -76 | 3 | · | 76*
Cc1[nH]c2ccccc2c1/C=N/Nc1nc(N2CCCCC2)nc(N2CCCCC2)n1 | -3 | -91 | 0 | · | 91*
CN(C(=O)CSc1nc2ccccc2c(=O)n1-c1ccccc1F)C1CCS(=O)(=O)C1 (stereo unspecified) | 62* | 15 | -5 | -22 | -15
COC(=O)[C@]12C[C@H](CC(=O)N3CCSCC3)C(=O)N(Cc3ccc4c(c3)OCO4)C1=C[C@H](C(C)(C)C)O[C@@H]2C | · | · | -4 | · | ·
COc1cccc(NC(=O)Cc2nc(-c3ccccc3)sc2-c2ccc(C)cc2)c1 | -1 | -86 | -3 | · | 86*
